Starred links: 1 amine or outer side, 2 acyl side, 3 side chain; linkers in the order of their positions; H or OH if unused. Positions of bridges follow the written chain, without caps; N, C: chain ends. Non-standard residues stand in square brackets, D forms with d. Residues, ends and D or L forms follow the SMILES beside them. Chains are numbered I, II in the order given. Actinocin(9to1) = Cc1c2oc3c(C)ccc(C(=O)[*:1])c3nc-2c(C(=O)[*:2])c(N)c1=O; NMeV = CN[C@H](C(=O)O)C(C)C; Sar = CNCC(=O)O
Legend:
NCI 60-cell line panel = NCI 60-cell line panel COMPARE analysis; assay type: cell-based; conditions: five-dose data, Standard Agents GI50 library; 48 h
E. coli BL21(DE3) [1] = test: Bacteria growth inhibition; assay type: cell-based, Escherichia coli; conditions: 0-100 μM, 16 h
Summary of the method: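 MIC taken as the lowest test compound concentration at which no bacterial growth was observed.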

E. coli BL21(DE3) [2] = test: Bacterial cytological profiling; assay type: cell-based, Escherichia coli
HEL299 = test: Cell cytotoxicity; assay type: cell-based; conditions: read-out: IC50 (St. dev.) HEL299; 72 h; triplicate
Summary of the method: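 Healthy lung fibroblasts were treated with each test compound. IC50 is the average of triplicate measurements, reported with standard deviation. Selectivity index is the HEL299 IC50 divided by the A549 IC50.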

HL-60 = conditions: read-out: IC50 (St. dev.) HL-60; ref prior work (footnote d); cited from earlier work
DU145 spheroids = test: Cytotoxicity in DU145 spheroids; assay type: cell-based; conditions: read-out: IC50 (St. dev.) DU145 spheroids; 72 h; triplicate
NPM1 = test: Nucleophosmin; assay type: cell-based, human; conditions: A549; 24 h; 5 nM actinomycin D, 5 μM cisplatin, 5 μM compound 1
[3] = system: HeLa parental and XPA knockout cells; test: HeLa parental and XPA knockout cytotoxicity; assay type: cell-based; conditions: 72 h
E. coli DNA gyrase = E. coli DNA gyrase (Escherichia coli, UniProt P0AES4+P0AES6); test: Inhibition of DNA gyrase activity; assay type: biochemical; conditions: positive control
E. coli DNA gyrase, sequence (P0AES4 whole entry, one chain of several): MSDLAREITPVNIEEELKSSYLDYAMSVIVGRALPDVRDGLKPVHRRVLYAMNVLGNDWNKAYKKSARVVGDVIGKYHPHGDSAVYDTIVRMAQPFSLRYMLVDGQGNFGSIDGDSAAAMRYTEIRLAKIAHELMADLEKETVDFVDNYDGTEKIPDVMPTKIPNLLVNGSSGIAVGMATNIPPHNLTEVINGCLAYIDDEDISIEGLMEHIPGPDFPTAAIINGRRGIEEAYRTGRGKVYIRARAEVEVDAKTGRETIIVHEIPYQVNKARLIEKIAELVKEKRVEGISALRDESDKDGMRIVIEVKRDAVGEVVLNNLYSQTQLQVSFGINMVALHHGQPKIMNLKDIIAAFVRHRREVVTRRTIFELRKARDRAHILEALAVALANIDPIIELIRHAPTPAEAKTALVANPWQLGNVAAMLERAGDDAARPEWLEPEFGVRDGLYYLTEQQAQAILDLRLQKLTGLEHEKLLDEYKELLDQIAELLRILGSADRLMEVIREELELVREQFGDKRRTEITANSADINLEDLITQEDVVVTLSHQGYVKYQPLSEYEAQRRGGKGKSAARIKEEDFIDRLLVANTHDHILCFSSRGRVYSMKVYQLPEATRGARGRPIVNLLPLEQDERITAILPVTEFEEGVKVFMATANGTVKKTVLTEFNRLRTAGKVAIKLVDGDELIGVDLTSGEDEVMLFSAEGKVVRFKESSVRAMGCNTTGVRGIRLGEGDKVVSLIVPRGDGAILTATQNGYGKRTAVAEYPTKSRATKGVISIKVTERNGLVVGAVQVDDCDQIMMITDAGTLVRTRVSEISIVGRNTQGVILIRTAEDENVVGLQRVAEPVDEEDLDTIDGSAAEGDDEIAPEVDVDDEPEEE

SMILES	COMPARE correlation (Pearson correlation coefficient) to compound 2 (NCI 60-cell line panel)	bacterial growth inhibition (E. coli BL21(DE3) [1])	further results
COc1cc([C@@H]2c3cc4c(cc3[C@@H](O[C@@H]3O[C@@H]5CO[C@@H](C)O[C@H]5[C@H](O)[C@H]3O)[C@H]3COC(=O)[C@H]23)OCO4)cc(OC)c1O [Etoposide]	0.39	–	–
COc1cccc2c1C(=O)c1c(O)c3c(c(O)c1C2=O)C[C@@](O)(C(=O)CO)C[C@@H]3O[C@H]1C[C@H](N)[C@H](O)[C@H](C)O1 [Doxorubicin]	0.55	–	–
CO[C@@H]1[C@H](O)C[C@@H](O[C@@H]2C[C@H](Oc3cc4cc5c(c(O)c4c(O)c3C)C(=O)[C@@H](O[C@H]3C[C@@H](O[C@H]4C[C@@H](O[C@H]6C[C@](C)(O)[C@@H](OC(C)=O)[C@H](C)O6)[C@H](O)[C@@H](C)O4)[C@H](O)[C@@H](C)O3)[C@H]([C@H](OC)C(=O)[C@@H](O)[C@@H](C)O)C5)O[C@H](C)[C@@H]2OC(C)=O)O[C@@H]1C [Chromomycin A3]	0.85	–	–
CC[C@]1(O)C[C@@H]2CN(CCc3c([nH]c4ccccc34)[C@@](C(=O)OC)(c3cc4c(cc3OC)N(C)[C@H]3[C@@](O)(C(=O)OC)[C@H](OC(C)=O)[C@]5(CC)C=CCN6CC[C@]43[C@@H]65)C2)C1 [Vinblastine]	0.64	–	–
CN(C)[C@@H]1C(O)=C(C(N)=O)C(=O)[C@@]2(O)C(O)=C3C(=O)c4c(O)cccc4[C@@](C)(O)[C@H]3C[C@@H]12 [tetracycline]	–	inhibited bacterial growth	–
CC(=O)O[C@H]1C(=O)[C@@]2(C)[C@H]([C@H](OC(=O)c3ccccc3)[C@]3(O)C[C@H](OC(=O)[C@H](O)[C@@H](NC(=O)c4ccccc4)c4ccccc4)C(C)=C1C3(C)C)[C@]1(OC(C)=O)CO[C@@H]1C[C@@H]2O [Paclitaxel]	0.71	inhibited bacterial growth except for paclitaxel	filamentation (E. coli BL21(DE3) [2]; E. coli): no filament formation
N.N.[Cl][Pt][Cl] [Cisplatin]	−0.16	inhibited bacterial growth	average filament length (E. coli BL21(DE3) [2]; E. coli treated at the MIC, 24 h): 53 μm; IC50 (HEL299): 3.05 µM; IC50 (HL-60): 3.1 µM; IC50 (DU145 spheroids): 5.28 µM; NPM1 distribution phenotype (NPM1): Smaller changes in NPM1 distribution; sensitization of XPA knockout versus parental HeLa [3]: 4 fold
O=C(O)c1cn(C2CC2)c2cc(N3CCNCC3)c(F)cc2c1=O [Ciprofloxacin]	–	–	concentration at which the supercoiled form was lost (E. coli DNA gyrase): 0.75 µM
CO[C@H]1/C=C/O[C@@]2(C)Oc3c(C)c(O)c4c(O)c(c(/C=N/N5CCN(C)CC5)c(O)c4c3C2=O)NC(=O)/C(C)=C\C=C\[C@H](C)[C@H](O)[C@@H](C)[C@@H](O)[C@@H](C)[C@H](OC(C)=O)[C@@H]1C [rifampicin]	–	inhibited bacterial growth	–
Cc1c2oc3c(C)ccc(C(=O)N[C@@H]4C(=O)N[C@H](C(C)C)C(=O)N5CCC[C@H]5C(=O)N(C)CC(=O)N(C)[C@@H](C(C)C)C(=O)O[C@@H]4C)c3nc-2c(C(=O)N[C@@H]2C(=O)N[C@H](C(C)C)C(=O)N3CCC[C@H]3C(=O)N(C)CC(=O)N(C)[C@@H](C(C)C)C(=O)O[C@@H]2C)c(N)c1=O [Actinomycin D] (I: T[dV]P[Sar][NMeV] / II: T[dV]P[Sar][NMeV]; ester I:1-I:C, II:1-II:C; linker I:N-II:N via Actinocin(9to1))	0.69	–	NPM1 distribution phenotype (NPM1): delocalized NPM1 phenotype
N.N.O=C([O-])C1(C(=O)[O-])CCC1.[Pt+2] [Carboplatin]	0.12	–	–

— publication PMC10170627 (RSC Chemical Biology, 2023)
